The values below come from ChEMBL document CHEMBL1255324, “Absence of amphotericin B-tolerant persister cells in biofilms of some Candida species” (2008).

Experiment [1] has as its system Candida parapsilosis. Nature of the experiment: Antifungal activity against Candida parapsilosis AAHB 4479 Biofilm assessed as resistant isolates after 24 hrs. The class given is functional. The method in brief: (§1)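 Biofilms formed on 0.8 cm PVC discs. Standardized YNB/50 mM glucose-grown cells (OD520 0.8) adhered 1 h at 37°C, then grew 48 h at 37°C. Mature biofilms were exposed 24 h at 37°C to amphotericin B 5–100 μg ml−1 in YNB glucose buffered to pH 7 with 0.165 M MOPS; drug-free controls. Cells were scraped and vortexed off, washed in PBS, then viable counts were made by serial dilution and plating on YNB/200 mM glucose agar. Two independent experiments, each in duplicate.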

In experiment [2] the test system is Candida parapsilosis. Nature of the experiment: Antifungal activity against Candida parapsilosis AAHB 4479 exponential-phase planktonic cell assessed as cell killing after 24 hrs. Format: functional, organism-based. The method in brief: (§2)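 Planktonic cells grown at 37°C with shaking in YNB/50 mM glucose. Exponential phase was 8 h for C. krusei, C. albicans and C. tropicalis, 11 h for C. parapsilosis and 18 h for C. glabrata; stationary phase was 48 h. Washed cells at ~10^7 cells ml−1 got amphotericin B (5–100 μg ml−1) in MOPS-buffered (pH 7) YNB glucose, 24 h at 37°C. Viable counts by plating. Two experiments in duplicate.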

For experiment [3], the system named is Candida albicans. Nature of the experiment: Antifungal activity against Candida albicans GDH 2346 Biofilm assessed as resistant isolate at 100 ug/ml after 24 hrs. Format: functional. The method in brief: as §1
The next experiment deals with Nakaseomyces glabratus. Description: Antifungal activity against Candida glabrata AAHB 12 exponential-phase planktonic cell assessed as cell killing at 5 ug/ml after 24 hrs. Format: functional, organism-based. The method in brief:
as §2

Experiment [4] concerns Candida albicans. Nature of the experiment: Antifungal activity against Candida albicans GDH 2346. Format: functional.
Experiment [5] concerns Candida tropicalis. Nature of the experiment: Antifungal activity against Candida tropicalis AAHB 73 exponential-phase planktonic cell assessed as cell killing at 5 ug/ml after 24 hrs. The class given is functional, organism-based. In a few lines: as §2
Experiment [6] deals with Candida albicans. Nature of the experiment: Antifungal activity against Candida albicans GDH 2346 exponential phase planktonic cell assessed as cell killing at 5 ug/ml after 24 hrs. Format: functional, organism-based. In a few lines: as §2
Experiment [7] relates to Candida albicans. Nature of the experiment: Antifungal activity against Candida albicans SC5314 exponential/stationary phase planktonic cell assessed as cell killing at 100 ug/ml after 24 hrs. The class given is functional, organism-based. The method in brief:
as §2

For experiment [8], the system named is Pichia kudriavzevii. Nature of the experiment: Antifungal activity against Candida krusei Glasgow Biofilm assessed as resistant isolates after 24 hrs. Format: functional. In a few lines: as §1
The subject of experiment [9] is Candida albicans. Nature of the experiment: Antifungal activity against Candida albicans SC5314 biofilm assessed as cell killing at 100 ug/ml after 24 hrs. Format: functional, organism-based. The method in brief: (§3)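 PVC discs (0.8 cm) seeded with washed YNB/50 mM glucose-grown cells (OD520 0.8), adhered 1 h at 37°C, washed, and grown 48 h at 37°C in medium. Biofilms exposed 24 h at 37°C to amphotericin B (5–100 μg ml−1) in YNB glucose buffered to pH 7 with 0.165 M MOPS; drug-free controls. Cells scraped, vortexed, PBS-washed, viable counts on YNB/200 mM glucose agar. Two experiments in duplicate.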

Experiment [10] concerns Pichia kudriavzevii. Nature of the experiment: Antifungal activity against Candida krusei Glasgow exponential-phase planktonic cell assessed as cell killing at 5 ug/ml after 24 hrs. The class given is functional, organism-based. The method in brief:
as §2

Experiment [11] deals with Candida parapsilosis. Nature of the experiment: Antifungal activity against Candida parapsilosis AAHB 4479 stationary-phase planktonic cell assessed as cell killing after 24 hrs. Format: functional, organism-based. In a few lines:
as §2

Experiment [12] deals with Candida albicans. Description: Antifungal activity against Candida albicans SC5314 exponential/stationary phase planktonic cell assessed as persisters at 100 ug/ml after 24 hrs. Format: functional, organism-based. The method in brief:
as §2

The subject of experiment [13] is Pichia kudriavzevii. Nature of the experiment: Antifungal activity against Candida krusei Glasgow stationary-phase planktonic cell assessed as cell killing after 24 hrs. Format: functional, organism-based. The method in brief:
as §2

Experiment [14] deals with Candida albicans. Nature of the experiment: Antifungal activity against Candida albicans GDH 2346 stationary phase planktonic cell assessed as cell killing at 5 ug/ml after 24 hrs. The class given is functional, organism-based. The method in brief:
as §2

The subject of experiment [15] is Candida albicans. Description: Antifungal activity against Candida albicans SC5314 biofilm persisters at 100 ug/ml after 24 hrs. Format: functional, organism-based. The method in brief:
as §3

Experiment [16] concerns Candida tropicalis. Nature of the experiment: Antifungal activity against Candida tropicalis AAHB 73 stationary-phase planktonic cell assessed as cell killing after 24 hrs. Format: functional, organism-based. The method in brief:
as §2

Each structure is given as a SMILES string. ≈ marks a conversion by molar mass, not a printed value. Calls of active or inactive are those of the source. The calls are words filed in the database; no cut-off is given here.

The term MIC denotes the lowest concentration found to suppress growth.

With `C[C@@H]1[C@H](O)[C@@H](C)/C=C/C=C/C=C/C=C/C=C/C=C/C=C/[C@H](O[C@@H]2O[C@H](C)[C@@H](O)[C@H](N)[C@@H]2O)C[C@@H]2O[C@](O)(C[C@@H](O)C[C@@H](O)[C@H](O)CC[C@@H](O)C[C@@H](O)CC(=O)O[C@H]1C)C[C@H](O)[C@H]2C(=O)O` [AMPHOTERICIN B], the Activity in the experiment with Candida parapsilosis [1] was 0.07%; in the experiment with Candida albicans [3], 0.01%; in the experiment on Pichia kudriavzevii [8], 0.001%. Besides, the outcome in the experiment on Candida parapsilosis [2], in the experiment on Candida parapsilosis [11], in the experiment with Pichia kudriavzevii [13] and in the experiment on Candida tropicalis [16] was inactive. Besides, the result with Nakaseomyces glabratus, in the experiment on Candida tropicalis [5], in the experiment on Candida albicans [6], with Candida albicans [7], in the experiment on Candida albicans [9] and with Pichia kudriavzevii [10] was Active. The outcome in the experiment with Candida albicans [12], with Candida albicans [14] and in the experiment on Candida albicans [15] was Active. 1.3 µg/mL (≈ 1.41 µM) was the least that counted as inhibitory against Candida albicans [4] (MIC).
